Results: ChEMBL document CHEMBL4732073, “1-BENZYLSPIRO[PIPERIDINE-4,1'-PYRIDO[3,4-b]indole] 'co-potentiators' for minimal function CFTR mutants” (Eur J Med Chem, 2021)
Activity calls are given as the source filed them. No cut-off for these calls is given here.

System: Cystic fibrosis transmembrane conductance regulator (Homo sapiens), P13569 [R347P]
Experiment: Potentiation of CFTR R347P mutant (unknown origin) expressed in rat FRT cells assessed as effect on VX-770-stimulated chloride current in presence of forskolin by short circuit method
Type: cell-based
Settings: not given
Summary of the method: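 R347P-CFTR FRT cells, corrected with 3 μM VX-661 for 18–24 h. Short-circuit current at 37 °C in HCO3-buffered solutions with a chloride gradient. Basolateral membrane permeabilized with 250 μg/ml amphotericin B. Sequential additions: 20 μM forskolin, 5 μM VX-770, 20 μM test compound, then 10 μM CFTRinh-172.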

Chain of Cystic fibrosis transmembrane conductance regulator (Homo sapiens), P13569 [R347P] (P13569 whole entry R347P): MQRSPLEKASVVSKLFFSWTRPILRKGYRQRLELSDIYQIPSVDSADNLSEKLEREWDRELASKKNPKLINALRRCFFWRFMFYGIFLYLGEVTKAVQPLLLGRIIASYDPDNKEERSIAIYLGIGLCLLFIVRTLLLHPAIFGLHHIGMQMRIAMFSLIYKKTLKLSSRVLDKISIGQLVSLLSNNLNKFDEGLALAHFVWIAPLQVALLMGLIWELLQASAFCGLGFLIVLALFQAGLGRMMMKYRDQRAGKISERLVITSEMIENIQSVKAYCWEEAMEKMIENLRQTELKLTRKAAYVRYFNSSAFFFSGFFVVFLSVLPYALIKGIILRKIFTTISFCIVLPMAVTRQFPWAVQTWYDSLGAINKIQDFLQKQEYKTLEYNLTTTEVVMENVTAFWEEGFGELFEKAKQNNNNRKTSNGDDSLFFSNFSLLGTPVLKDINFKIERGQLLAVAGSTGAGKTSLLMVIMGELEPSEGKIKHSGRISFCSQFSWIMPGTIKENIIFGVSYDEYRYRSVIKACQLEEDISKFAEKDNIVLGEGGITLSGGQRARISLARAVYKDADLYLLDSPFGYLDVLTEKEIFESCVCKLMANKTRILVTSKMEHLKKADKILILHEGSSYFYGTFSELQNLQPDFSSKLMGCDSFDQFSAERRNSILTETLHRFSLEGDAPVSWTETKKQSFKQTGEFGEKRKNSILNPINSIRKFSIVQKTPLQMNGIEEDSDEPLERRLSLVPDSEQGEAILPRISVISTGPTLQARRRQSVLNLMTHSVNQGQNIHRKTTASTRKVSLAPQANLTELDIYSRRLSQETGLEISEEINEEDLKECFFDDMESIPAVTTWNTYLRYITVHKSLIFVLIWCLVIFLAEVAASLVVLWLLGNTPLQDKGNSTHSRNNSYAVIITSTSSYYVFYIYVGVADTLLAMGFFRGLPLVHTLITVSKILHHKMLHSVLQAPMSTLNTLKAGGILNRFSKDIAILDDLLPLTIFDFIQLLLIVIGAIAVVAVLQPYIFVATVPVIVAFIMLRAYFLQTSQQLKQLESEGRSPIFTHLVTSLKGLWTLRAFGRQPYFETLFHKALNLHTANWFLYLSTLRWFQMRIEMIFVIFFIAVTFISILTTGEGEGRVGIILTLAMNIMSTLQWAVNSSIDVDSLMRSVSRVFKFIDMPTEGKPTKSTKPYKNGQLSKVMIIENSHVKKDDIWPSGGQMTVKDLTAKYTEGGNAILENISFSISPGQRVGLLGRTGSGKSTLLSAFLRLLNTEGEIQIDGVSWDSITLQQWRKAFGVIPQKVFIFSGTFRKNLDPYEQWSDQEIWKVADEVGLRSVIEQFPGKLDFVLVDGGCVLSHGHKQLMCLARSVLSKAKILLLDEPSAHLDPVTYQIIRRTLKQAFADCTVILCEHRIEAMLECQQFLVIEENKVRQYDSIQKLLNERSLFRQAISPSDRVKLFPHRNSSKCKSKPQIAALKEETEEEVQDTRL

SMILES | Activity
COc1ccc2[nH]c3c(c2c1)CCNC31CCN(Cc2cc(F)c(F)cc2F)CC1 | inactive

System: not listed separately
Experiment: Potentiation of CFTR I1234del mutant (unknown origin) expressed in rat FRT cells assessed as increase in VX-770-stimulated chloride current in presence of forskolin by short circuit method
Type: cell-based
Settings: Homo sapiens
Summary of the method: (§1)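 FRT cells stably expressing the mutant CFTR, corrected with 3 μM VX-661 for 18–24 hours, then grown on permeable supports. Short-circuit current at 37 °C in HCO3-buffered solutions with a chloride gradient. Basolateral membrane permeabilized with 250 μg/ml amphotericin B. Additions: 20 μM forskolin, 5 μM VX-770, test compound at a range of concentrations, then 10 μM CFTRinh-172. Concentration dependence n=3, mean ± S.E.M.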

SMILES | EC50 [µM]
COc1ccc2[nH]c3c(c2c1)CCNC31CCN(Cc2cc(F)c(F)cc2F)CC1 | 0.7

System: Cystic fibrosis transmembrane conductance regulator (Homo sapiens), P13569 [N1303K]
Experiment: Potentiation of CFTR N1303K mutant (unknown origin) expressed in human 16HBE14o- cells assessed as increase in VX-770-stimulated chloride current in presence of forskolin by short circuit method
Type: cell-based
Settings: filed as activator
Summary of the method: (§2)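 Gene-edited 16HBE14o- cells grown on permeable supports; short-circuit current at 37 °C with a chloride gradient in Hepes-buffered solutions. Sequential additions: 20 μM forskolin, 5 μM VX-770, 10 μM test compound, then 10 μM CFTRinh-172. Change in current (ΔIsc) reported as mean ± S.E.M., n = 3.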

Chain of Cystic fibrosis transmembrane conductance regulator (Homo sapiens), P13569 [N1303K] (P13569 whole entry N1303K): as the sequence (P13569 whole entry R347P) above, with P347R, N1303K counted along it

SMILES | Activity
COc1ccc2[nH]c3c(c2c1)CCNC31CCN(Cc2cc(F)c(F)cc2F)CC1 | Active

System: 16HBE14o-
Experiment: Potentiation of CFTR I1234del mutant (unknown origin) expressed in human 16HBE14o- cells assessed as increase in VX-770-stimulated chloride current in presence of forskolin by short circuit method
Type: cell-based
Settings: filed as activator
Summary of the method: as §2

SMILES | Activity
COc1ccc2[nH]c3c(c2c1)CCNC31CCN(Cc2cc(F)c(F)cc2F)CC1 | Active

Molecular target: Cystic fibrosis transmembrane conductance regulator (Homo sapiens, UniProt P13569, N1303K)
Experiment: (§3) Potentiation of CFTR N1303K mutant (unknown origin) expressed in rat FRT cells assessed as increase in VX-770-stimulated chloride current in presence of forskolin by short circuit method
Type: cell-based
Settings: not given
Summary of the method: as §1

Chain of Cystic fibrosis transmembrane conductance regulator (P13569 whole entry N1303K): as the sequence (P13569 whole entry R347P) above, with P347R, N1303K counted along it

SMILES | EC50 [µM]
COc1ccc2[nH]c3c(c2c1)CCNC31CCN(Cc2c(F)ccc(Cl)c2F)CC1 | 4.5
COc1ccc2[nH]c3c(c2c1)CCNC31CCN(Cc2ccccn2)CC1 | 11.5
COc1ccc2[nH]c3c(c2c1)CCNC31CCN(Cc2ccco2)CC1 | 16.4
COc1ccc2[nH]c3c(c2c1)CCNC31CCN(Cc2ccc(F)c(F)c2)CC1 | 11
COc1ccc2[nH]c3c(c2c1)CCNC31CCN(Cc2ccc([N+](=O)[O-])cc2F)CC1 | 5.9
COc1ccc2[nH]c3c(c2c1)CCNC31CCN(Cc2ccc(Cl)cc2Cl)CC1 | 1.8
COc1ccc2[nH]c3c(c2c1)CCNC31CCN(Cc2cccc(F)c2F)CC1 | 13.6
COc1ccc2[nH]c3c(c2c1)CCNC31CCN(Cc2cc(F)ccc2F)CC1 | 11.1
COc1ccc2[nH]c3c(c2c1)CCNC31CCCN(Cc2ccc(F)cc2F)CC1 (configuration not stated) | 20
COc1ccc2[nH]c3c(c2c1)CCNC31CCN(Cc2cc(F)cc(F)c2)CC1 | 11.1
COc1ccc2[nH]c3c(c2c1)CCNC31CCN(C(C)c2ccccc2)CC1 (configuration not stated) | 20
COc1ccc2[nH]c3c(c2c1)CCNC31CCN(Cc2ccccc2)CC1 | 12.6
COc1ccc2[nH]c3c(c2c1)CCNC31CCN(Cc2cc(F)cc(Cl)c2)CC1 | 2.5
COc1ccc2[nH]c3c(c2c1)CCNC31CCN(Cc2ccc(Br)cc2F)CC1 | 1.6
COc1ccc2[nH]c3c(c2c1)CCNC31CCN(Cc2ccccc2Cl)CC1 | 2.2
Fc1ccc(CN2CCC3(CC2)NCCc2c3[nH]c3ccc(Br)cc23)c(F)c1 | 21
COc1ccc2[nH]c3c(c2c1)CCNC31CCN(Cc2cc(Cl)ccc2[N+](=O)[O-])CC1 | 7.1
Fc1ccc(CN2CCC3(CC2)NCCc2c3[nH]c3ccccc23)c(F)c1 | 8.2
COc1ccc2[nH]c3c(c2c1)CCNC31CCN(Cc2cccnc2)CC1 | 17
COc1ccc2[nH]c3c(c2c1)CCNC31CCN(Cc2ccc(Br)c(F)c2)CC1 | 1.8
COc1ccc2[nH]c3c(c2c1)CCNC31CCN(Cc2ccc(F)cc2F)CC1 | 2

System: Cystic fibrosis transmembrane conductance regulator (Homo sapiens), P13569 [N1303K]
Experiment: as §3
Type: cell-based
Settings: not given
Summary of the method: as §1

SMILES | Activity
COc1ccc2[nH]c3c(c2c1)CCNC31CCN(Cc2ccc(C(C)(C)C)cc2)CC1 | inactive
COc1ccc2[nH]c3c(c2c1)CCNC31CCCN(Cc2ccc(F)cc2F)C1 (configuration not stated) | inactive
COc1ccc2[nH]cc(CCNC3CCN(Cc4ccccc4)CC3)c2c1 | inactive
COc1ccc2[nH]c3c(c2c1)CCNC31CCN(Cc2ccc(F)cc2F)C1 (configuration not stated) | inactive
COc1ccc2[nH]c3c(c2c1)CCNC31CCNCC1 | inactive
COc1ccc2[nH]c3c(c2c1)CCN[C@@]31CCN2Cc3ccccc3C[C@H]2C1 (racemic) | inactive
COc1ccc2c(c1)c1c(n2C)C2(CCN(Cc3ccc(F)cc3F)CC2)NCC1 | inactive
